# Hits are enriched below; roughly 3.8% of the tested compounds scored in any of these assays.
# KCNK9 block: human KCNK9 channel inhibition. Q9NPC2. B-score at 10 µM. HEK293 KCNK9, FluxOR thallium flux fluorescence; stronger effect = lower value. 310,000 tested, 1.2% active;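 active = ratio B-score over 3 SD below the library mean, with starting fluorescence within 5 SD of its mean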;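 also: negative B-score means less thallium flux so channel inhibition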
# KCNQ1 block: human KCNQ1 channel inhibition | 310,000 tested, 1.3% active | CHO-K1 KCNQ1, FluxOR thallium flux fluorescence; stronger effect = higher value | B-score at 10 µM | P51787 | AID 2642;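 active = compounds whose thallium flux B-score, printed positive for inhibition, exceeds three library SD while starting fluorescence stays within three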;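 also: channel opened by potassium depolarization with thallium stimulus after 20 min compound exposure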
# Target sequence (P51787 whole entry, looked up): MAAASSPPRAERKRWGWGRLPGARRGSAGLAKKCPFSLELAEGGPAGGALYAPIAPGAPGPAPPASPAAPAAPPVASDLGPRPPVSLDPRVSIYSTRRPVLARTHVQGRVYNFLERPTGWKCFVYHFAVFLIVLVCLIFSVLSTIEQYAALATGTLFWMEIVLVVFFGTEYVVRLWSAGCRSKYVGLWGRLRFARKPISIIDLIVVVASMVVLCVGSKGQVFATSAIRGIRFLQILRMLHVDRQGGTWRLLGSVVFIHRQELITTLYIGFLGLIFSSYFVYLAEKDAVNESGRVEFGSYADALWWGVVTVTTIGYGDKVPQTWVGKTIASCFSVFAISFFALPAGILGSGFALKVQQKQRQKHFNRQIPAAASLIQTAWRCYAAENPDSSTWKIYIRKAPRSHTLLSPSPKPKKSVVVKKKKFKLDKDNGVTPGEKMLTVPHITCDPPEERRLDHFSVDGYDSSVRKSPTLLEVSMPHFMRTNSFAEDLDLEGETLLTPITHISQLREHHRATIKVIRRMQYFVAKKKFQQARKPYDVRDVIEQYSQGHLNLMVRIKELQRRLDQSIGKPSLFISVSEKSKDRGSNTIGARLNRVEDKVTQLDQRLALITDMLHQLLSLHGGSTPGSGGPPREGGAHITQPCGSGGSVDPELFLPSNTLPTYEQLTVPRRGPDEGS
# KCNQ1 act: potentiators or activators of human KCNQ1 potassium channel. P51787. CHO-K1 KCNQ1, thallium flux FluxOR fluorescence; stronger effect = higher value. B-score at 10 µM. 310,000 tested, 0.35% active. AID 2648;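 active = fluorescence ratio B-score, a plate-corrected score, at least three library SD, with initial intensity B-score within 5 SD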
#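 System: Stable KCNQ1 CHO-K1 line | Incubation: 90 min dye loading and 20 min compound exposure, both at room temperature | Measure: Ratio B score | Medium: Assay buffer for compound exposure, DMSO matched across wells | Compound dosing: Single-concentration screen | Probe or stimulus: K+/Tl+ depolarizing stimulus | Measured by: Kinetic FluxOR fluorescence, 10 s baseline plus 110 s post-stimulus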
# hERG rescue: compounds protecting human hERG from proarrhythmic drug block; CHO-hERG, FluxOR thallium flux, dofetilide IC70 present; activation (rescue from dofetilide block), less the hit threshold, % at 10 µM; 310,000 tested, 0.51% active; AID 1511;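 active = activation above the mean of controls blocked by dofetilide plus 5 SD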;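 also: thallium influx through hERG after potassium depolarization seen as dye fluorescence rise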
# Kir21 block: Kir2.1 (mouse) channel inhibition; P35561; B-score at 10 µM; AID 1672; HEK293-Kir2.1, FluxOR thallium flux fluorescence; stronger effect = lower value; 310,000 tested, 0.85% active;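 active = fluorescence ratio B-score at or below minus 3 SD of library scores, with starting-brightness B-score within 2 SD, cut at about -4.2 in these data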;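 also: channel flux triggered by added potassium and thallium sulfate stimulus; B-score of peak minus minimum fluorescence over baseline after thallium stimulus; more negative B-score means stronger Kir2.1 block with less thallium influx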
# KCNK3 inh: human KCNK3 channel inhibition, primary screen; O14649; CHO-KCNK3 thallium flux, FluxOR fluorescence; stronger effect = lower value; B-score at 10 µM; 340,000 tested, 0.84% active;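 active = B-score under library mean minus 4 SD, starting fluorescence ratio at most library mean plus 5 SD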;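 also: more negative B-score means stronger inhibition of thallium flux through KCNK3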
# KCNK9 inh conf: human KCNK9 inhibitor confirmation; shares compounds with KCNK9 block; HEK293 KCNK9 cells, FluxOR thallium flux fluorescence; inhibition, % at 10 µM; 4,900 tested, 43% active; AID 492992;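 active = thallium signal inhibited by more than 5 SD of the compound-free buffer control wells, on both duplicate plates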;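 also: 0% = assay buffer control wells without compound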
# Kir2-1 spec: selectivity of KCNK9 modulators against mouse Kir2.1; Kir2.1 cells, FluxOR thallium flux fluorescence; 4,900 tested, 4% active; shares compounds with KCNK9 block; inhibition, % at 10 µM; AID 492993;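 active = thallium signal drop more than 5 SD beyond the mean of the no-compound control wells, seen in both duplicate plates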;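 also: signal is fluorescence rise after thallium addition divided by baseline fluorescence; plate controls were assay buffer only for no effect and full block by chlorpromazine control for full effect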
# KCNK9 uninduced: non-induced cell nonspecific activity of KCNK9 modulators | shares compounds with KCNK9 block | non-induced KCNK9-HEK293, FluxOR thallium flux | inhibition, % at 10 µM | 4,900 tested, 40% active | AID 492997;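 active = thallium signal drop beyond 5 SD of the untreated control mean, on both duplicate plates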;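 also: plate controls were buffer only IC0 wells for no effect and SID17386958 at its maximal inhibitory level for full effect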
# Active calls of the source: *; i = inactive; x = no result given.
SMILES,KCNK9 block,KCNQ1 block,KCNQ1 act,hERG rescue,Kir21 block,KCNK3 inh,KCNK9 inh conf,Kir2-1 spec,KCNK9 uninduced
CC(C)NC(=O)CC(c1ccccc1)c1cc(Br)ccc1O (configuration not stated),i,i,i,-18,-0.18,i,x,x,x
CCN1C[C@@H]2[C@@H]3C(=O)N(Cc4ccccc4)C(=O)[C@@H]3[C@](CC)(C(=O)OC)N2C1=NC1CCCCC1,x,x,x,x,x,i,x,x,x
CC(C)CCN1C(Nc2ccccc2)=NC[C@@H]1Cc1ccccc1,i,i,i,-3,-1.7,i,x,x,x
COc1ccc(CCN(C)Cc2cccc3ccccc23)cc1OC,i,i,i,-11,-1,i,x,x,x
CSCCC(C(=O)OCC(=O)c1ccc(C)c(C)c1)N1C(=O)c2cc(Cl)c(Cl)cc2C1=O (configuration not stated),i,i,i,-14,1.7,i,i,i,i
Cc1cccc(CN2C(=O)[C@H]3Cc4c([nH]c5ccccc45)C(C)(C)N3C2=O)c1,i,i,i,-19,-1,i,i,i,i
CC(C)(CO)NCc1ccccc1OCC(=O)Nc1ccccc1,i,i,i,-1,-0.12,i,x,x,x
C=CCN1CN=C(NS(=O)(=O)c2ccc(NC(C)=O)cc2)NC1,-10*,i,i,-7,-0.05,i,i,i,i
Cc1ccc(NC(=O)N(CCCN2CCOCC2)Cc2cccs2)cc1C,i,i,i,-11,-0.2,i,x,x,x
O=C(O)c1cc2ccccc2n1-c1ccccc1,i,i,i,-8,-0.99,i,x,x,x
COc1ccc(CC(C)CC(=O)NCCc2ccc(OC)c(OC)c2)cc1 (configuration not stated),i,i,i,-8,-1.2,i,x,x,x
CCC(C(=O)Nc1c(C)cc(C)cc1C)N1CCCCCC1 (configuration not stated),i,i,i,-15,-0.1,i,x,x,x
CCOC(=O)c1c(NC(=O)CSc2nnc(-c3ccc(OC)cc3)o2)sc2c1CCC2,i,i,i,-12,0.14,i,i,i,i
O=C(CSc1nnnn1-c1ccccc1)NCc1cccs1,i,i,i,-9,-0.06,i,x,x,x
COc1ccc([N+](=O)[O-])cc1NC(=O)C(C)Sc1nc(-c2ccccc2)cs1 (configuration not stated),-8.1*,i,i,-13,-1.6,i,i,i,31%*
COc1ccc(-c2csc(NC(=O)c3ccc(C(C)(C)C)cc3)c2C(=O)O)cc1,i,i,i,-14,-1.3,i,i,i,i
O=C(CSc1ccc(Br)c2cccc(Cl)c12)Nc1ccc(S(=O)(=O)Nc2nccs2)cc1,i,i,i,-9,-0.36,i,i,i,i
Cc1nn(CC(=O)N2CCc3ccccc3C2)c(C)c1[N+](=O)[O-],i,i,i,-12,1.9,i,x,x,x
Fc1ccccc1N1CCN(C2CCCN(Cc3cccc(C(F)(F)F)c3)C2)CC1 (configuration not stated),i,i,i,-13,-2,i,i,i,i
CCOc1ccc(S(=O)(=O)N2CCC(C(=O)N3CCCCCC3)CC2)cc1Cl,i,i,i,-11,0.19,i,x,x,x
O=C(OCC(=O)N1CCc2ccccc21)[C@@H]1CCCN1S(=O)(=O)c1ccccc1F,x,x,x,x,x,i,x,x,x
CC(=O)c1sc(NC(=O)C(C)Oc2ccc3c(C)cc(=O)oc3c2)nc1C (configuration not stated),i,i,i,-12,-1,i,x,x,x
COC(=O)c1cc2c(ccn2-c2ccc(F)cc2)n1Cc1ccc(C#N)cc1,-9.5*,i,i,-5,0.31,i,38%*,i,32%*
CN(C)c1cc[n+](CC(=O)Nc2cc(C(F)(F)F)ccc2Cl)cc1,i,i,i,3,-0.31,i,x,x,x
Cc1cc(C(=O)COC(=O)c2cc(Cl)c(O)c(Cl)c2)c(C)n1C,x,x,x,x,x,i,x,x,x
SMILES,KCNK9 block,KCNQ1 block,KCNQ1 act,hERG rescue,Kir21 block,KCNK3 inh,KCNK9 inh conf,Kir2-1 spec,KCNK9 uninduced
O=C(Cc1coc2cc3c(cc12)CCC3)NC1CCCCCCC1,i,i,i,-4,1.7,i,x,x,x
CC(C)Cc1nc(SCC(=O)N2CCCC2)c2c(=O)n(C)c(=O)n(C)c2n1,i,i,i,-6,-0.05,i,x,x,x
Cc1ccc(C)c(N2CCN(C(=O)c3cc(S(=O)(=O)N4CCOCC4)ccc3F)CC2)c1,i,i,i,-1,0.02,i,i,i,i
CCC(C)NC(=O)C1CCN(S(=O)(=O)c2ccc(-n3cnnn3)cc2)CC1 (configuration not stated),i,i,i,-1,-0.05,i,x,x,x
COc1cc(C2NC(=S)NC(C)=C2C(=O)c2ccccc2)ccc1O (configuration not stated),i,i,i,-11,-0.67,i,x,x,x
Cc1cc(N/N=C/c2ccccc2)nc(NCc2ccccc2)n1,i,i,i,-4,0.65,i,x,x,x
CCC(C)C(=O)Nc1ccc(S(=O)(=O)N2CCCC2)cc1 (configuration not stated),i,i,i,-5,-0.14,i,x,x,x
CC(C(=O)Nc1ccccc1C#N)N1C(=O)NC2(CCCCCC2)C1=O (configuration not stated),x,x,x,x,x,i,x,x,x
CCN(C(=O)C(C)OC(=O)c1nn(-c2ccccc2C(F)(F)F)cc1O)c1ccccc1 (configuration not stated),x,x,x,x,x,i,x,x,x
CCc1nc(C)cn1S(=O)(=O)c1ccc(Cl)c(Cl)c1Cl,i,i,i,-17,-2.5,i,x,x,x
Cc1cccc(NC(=O)CNC(=O)c2cn(Cc3ccccc3)nc2-c2cccnc2)c1C,x,x,x,x,x,i,x,x,x
Clc1cccc(N2CCN(Cc3nnc(-c4ccccc4)o3)CC2)c1,i,i,i,-13,-0.29,i,i,i,i
CC1CCC(C(C)C)C(=O)/C1=C/c1ccc(N)cc1 (configuration not stated),i,i,i,-7,-0.02,i,x,x,x
O=C(O)Cc1sc(N/N=C\c2ccncc2)nc1-c1ccccc1,-11*,i,i,-6,0.14,i,25%*,i,i

# From PubChem
